Bioassay records as filed in PubChem.
A selection: hits, their analogues and other compounds. The true share with any hit is near 5.4%.
PLAP act – PLAP enzyme activators, biochemical, luminescence, HTS; Alkaline phosphatase, placental type (Homo sapiens), P05187; 96,000 tested, 1.2% active; purified PLAP enzyme, luminescent substrate read-out; stronger effect = higher value; activation fold at 20 µM; in the data active means activation fold above about 2
E coli WT exp – growth inhibitors of wild-type E. coli, primary screen, strain BW25113, expanded library, OD600 | growth inhibition, % at 100 µM | AID 710, 2007 | 98,000 tested, 0.15% active | OD600 absorbance;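 active means growth inhibition above about 50% at one test dose, limit read from the data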;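 further: growth measured after 20 h incubation at 37 °C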
PostGolgi yeast – phenotypic screen on post-Golgi transport, primary screen; 98,000 tested, 0.9% active; AID 739, 2007; inhibition, % at 10 µM; post-Golgi transport phenotypic cell assay;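 further: yeast cells grown in 1536-well plates; yeast grown about 18 h at 30C before absorbance read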
Ecoli tolC – growth inhibitors of E. coli tolC mutant, primary screen, strain BW25113 ΔtolC::kan, 384-well | OD615 | growth inhibition, % at 10 µM (by protocol) | 65,000 tested, 2.2% active;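 active means growth inhibition at or above a cutoff equal to the mean over every tested compound plus 3 SD, cut at about 60% in these data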;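 further: growth measured after 20 h incubation at 37 °C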
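Test system: E. coli BW25113 ΔtolC::kan bacteria | Medium: Kanamycin-containing LB broth (50 µg/mL) | Dosing: One dose of 10 µM final | Times: 20 h incubation with compound, 37 °C | Detection: Optical density read at 615 nm | Read-out basis: Percent growth inhibition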
PostGolgi ctrl – growth inhibition of yeast control strain, primary screen, counter-screen for post-Golgi transport modulator project; efflux-deficient yeast background strain, growth absorbance A615, 16 h; inhibition, % at 10 µM; 98,000 tested, 5% active
HePTP inh – inhibitors of human HePTP phosphatase, primary screen, biochemical, absorbance, leukemia target | Tyrosine-protein phosphatase non-receptor type 7 (Homo sapiens), P35236 | recombinant HePTP phosphatase activity, OD absorbance | inhibition, % at 20 µM | 110,000 tested, 0.64% active; in the data active means inhibition above about 50%;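 further: plate controls were vehicle for no effect and reference inhibitor for full effect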
Target sequence (P35236 whole entry, looked up): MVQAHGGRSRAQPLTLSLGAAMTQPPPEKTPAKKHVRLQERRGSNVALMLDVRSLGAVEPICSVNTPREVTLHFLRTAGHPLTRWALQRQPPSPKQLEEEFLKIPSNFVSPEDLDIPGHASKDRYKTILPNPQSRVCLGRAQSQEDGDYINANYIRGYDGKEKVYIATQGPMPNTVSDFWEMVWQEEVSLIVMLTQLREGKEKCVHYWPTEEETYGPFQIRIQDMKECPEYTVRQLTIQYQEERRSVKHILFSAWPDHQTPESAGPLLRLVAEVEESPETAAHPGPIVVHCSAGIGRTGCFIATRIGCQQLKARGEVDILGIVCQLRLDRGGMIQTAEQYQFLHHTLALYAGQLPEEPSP
* = called active by the depositor; . = not tested or not shown. Unless noted, no stated cut-off is given here; in the data, active means inhibition above about 30%; inactive means the rest.

SMILES	PLAP act	E coli WT exp	PostGolgi yeast	Ecoli tolC	PostGolgi ctrl	HePTP inh
NC1=NC(c2ccc(F)cc2)n2c(nc3ccccc32)N1 (stereo not drawn)	1.9	4.0	-0.5	-3.2	4.8	5.5
Cc1cc(OCC(=O)NCc2nc(-c3ccccc3)no2)c(C)cc1Br	0.8	-9.0	0.9	-13.7	33.0*	-9.5
COc1ccc(Cl)cc1NC(=O)C1=C(C)NC(=S)NC1c1ccc(OC)c(OC)c1 (stereo not drawn)	.	.	.	.	.	4.5
CC(C)Oc1ccc(-c2cc(C(=O)O)c3ccccc3n2)cc1	.	.	.	.	.	104.4*
C=C(C)C1CCC(C)=C1COC(=O)Nc1ccccc1 (stereo not drawn)	0.9	-13.0	3.1	77.7*	24.4	8.1
CCCOc1ccc(-c2nnc(-c3ccco3)o2)cc1	1.1	1.0	2.0	15.2	-1.3	5.7
CN(C)S(=O)(=O)Nc1ccc2c(c1)Cc1ccccc1-2	0.9	0.0	15.2	-26.3	11.4	10.2
COc1cccc(NC(=O)[C@@H]2CCCN2C(=O)C2CCN(S(=O)(=O)c3ccc(C)cc3)CC2)c1	2*	0.0	1.6	0.2	-2.5	-5.9
CCCOc1ccc(-c2nnn(CC(=O)c3c[nH]c4ccccc34)n2)cc1	1.1	-11.0	15.4	.	9.4	.
CC(C)C(C)(C#N)NC(=O)CSc1ncnc2sc(-c3ccccc3)cc12 (stereo not drawn)	0.9	-14.0	-11.5	.	40.2*	.
Cc1ccc(COc2ccc(C=C3C(=O)NC(=O)NC3=O)cc2Br)cc1	.	.	.	.	.	3.5
CCOc1cc(/C=N/NC(=O)Cn2nc([N+](=O)[O-])cc2C)cc(Br)c1OCc1ccccc1C	1.5	-3.0	10.3	.	1.8	.
Cc1cccc2cc(CN(Cc3ccc(F)cc3)C(=O)N(C)C)c3nnnn3c12	1.6	-5.0	12.2	3.1	32.1*	11.0
O=C1C=CC(=O)c2c1c(-c1ccccc1)nn2-c1ccccc1	.	.	.	.	.	70.7*
CSC1=C(C#N)C(c2ccccc2Cl)C2=C(N1)c1ccccc1C2=O (stereo not drawn)	1.1	-5.0	0.3	.	3.5	.
CCOc1ncccc1C(=O)OCCN1C(=O)c2ccccc2C1=O	1.1	-3.0	2.5	0.7	-1.9	-1.4
CCC(c1nnnn1Cc1cccs1)N1CCN(c2nc3ccccc3s2)CC1 (stereo not drawn)	1.2	-9.0	10.0	19.5	31.6*	-7.0
CCC1(C)Cc2ccccc2-c2c1c(=O)n(Cc1ccccc1)c1nnnn21 (stereo not drawn)	0.7	-17.0	-4.2	-4.6	15.0	1.0
COc1ccc(OC)c(C(c2c(C)[nH]n(-c3ccccc3)c2=O)c2c(C)[nH]n(-c3ccccc3)c2=O)c1	.	.	.	.	.	103.9*
CCC1Oc2ccc(C)cc2N(CC(=O)NCc2cc(OC)ccc2OC)C1=O (stereo not drawn)	0.7	-2.0	-1.9	-0.3	13.8	5.8
Cc1cc(C)c2c(=O)n(CC(=O)N3CCC(Cc4ccccc4)CC3)sc2n1	1.1	5.0	-1.0	-6.4	44.5*	7.4
CC(=O)c1sc(Nc2nc3ccc(F)cc3s2)nc1C	2.3*	-4.0	7.3	60.1	27.3	2.6
FC(F)(F)c1cnc(Oc2ccccc2-c2nnco2)c(Cl)c1	2.3*	-3.0	-3.4	.	-3.7	.
Cc1cc(C)cc(NC(=O)CN2CCCN(S(=O)(=O)c3ccc(Br)s3)CC2)c1	1	-20.0	1.4	.	41.6*	.
O=C(CN1CCN(c2ncc(C(F)(F)F)cc2Cl)CC1)NCCNc1ncc(C(F)(F)F)cc1Cl	1.1	5.0	-1.6	.	84.7*	.
SMILES	PLAP act	E coli WT exp	PostGolgi yeast	Ecoli tolC	PostGolgi ctrl	HePTP inh
Cc1ccc(Nc2c3c(nc4ncnn24)CCC3)cc1	1.2	-1.0	-22.0	1.6	18.1	5.8
CCN(CC)c1ccc(/C=C2\SC(N)=NC2=O)c(OCc2ccc(Cl)cc2)c1	.	.	.	.	.	6.4
COc1ccc(CCNC(=O)c2cc3sc(Cl)cc3n2C)cc1OC	1.9	0.0	14.1	62.8*	10.0	4.1
Cc1nn(Cc2ccccc2)c(N)c1-c1ccccc1	0.8	9.0	34.3*	-3.3	2.9	0.3
CCCCC(=O)N1CCCC(c2nc3c(nnn3Cc3cc(C)ccc3C)c(=O)[nH]2)C1 (stereo not drawn)	1.6	7.0	0.2	17.1	0.9	6.3
Cc1sc(NC(=O)c2ccco2)nc1-c1ccccc1	1	8.0	4.1	.	21.2	.
COCCNC(=O)C1(C)Oc2ccccc2NC1=O (stereo not drawn)	1	2.0	-9.8	.	-4.6	.
CCOC(=O)N1CCC2(CC1)C(C#N)=C(N)Oc1n[nH]c(C)c12	1.4	0.0	-0.9	.	18.7	.
CCOC(=O)c1c(C=O)c(C)n(Cc2ccccc2)c1C	0.9	-1.0	0.2	.	10.5	.
O=C1CC(c2ccco2)Cc2nc(N3CCc4ccccc4C3)ncc21 (stereo not drawn)	1.4	3.0	-2.5	23.1	42.3*	12.3
O=c1[nH]c(=O)n(CCOc2ccc(Cl)cc2)cc1Br	1.1	5.0	3.9	-13.5	13.2	1.1
COc1cc2c(cc1OC)C(c1ccc(-c3cc(Cl)ccc3Cl)o1)=NCC2	1.3	-2.0	25.8	.	52.4*	.
C=CCSc1nc(O)c(CC)c(=O)n1C(C)CC (stereo not drawn)	1.2	1.0	-2.3	24.1	7.2	7.8
N#C/C(=C\c1ccc(-c2cccc(Cl)c2)o1)c1ccccc1	.	.	.	.	.	-4.3
CCNc1nc(NC(C)C)nc(SCCOc2ccc(C)cc2)n1	1	-5.0	4.5	.	31.0*	.
O=C(CC(c1ccccc1)c1ccccc1)NCC1CCCO1 (stereo not drawn)	1	-3.0	-5.7	.	8.5	-2.4
O=C(/C=C/c1ccc(Cl)cc1)c1cccnc1	0.8	20.0	38.6*	.	15.5	.
COc1cc(/C=c2\sc3nc4ccccc4n3c2=O)ccc1OS(=O)(=O)c1ccccc1	.	.	.	.	.	-2.8
C=CCn1c(SCC(=O)N2CCc3ccccc3C2)nc2sc(C)cc2c1=O	0.8	-6.0	0.3	.	49.9*	.
CC(C)(C)NC(=O)CSc1nnc(NC(=O)CCn2cnc3ccccc3c2=O)s1	1.1	2.0	-7.5	-7.6	1.6	7.4
CCOc1cc(CNCCO)cc(Br)c1OCc1ccc(Cl)cc1Cl	1.3	80.0*	27.0	.	90.0*	.
CCCc1cc(=O)[nH]c(SCc2cc(Cl)ccc2OC(F)F)n1	1	10.0	1.9	.	27.6	.
O=C(CCc1ccccc1)NNC(=S)NC(=O)c1ccccc1	1.2	63.0*	20.6	.	32.4*	.
O=C(NCc1ccccc1)c1cc2nc(C3CC3)cc(C(F)(F)F)n2n1	1	-12.0	-12.9	.	10.4	.
